In brackets after ≈: the same amount, converted by molar mass. Activity calls are given as the source filed them.
Legend:
[1] = molecular target: Sigma non-opioid intracellular receptor 1 (Homo sapiens, UniProt Q99720); experiment: Displacement of [3H]-(+)-pentazocine from recombinant human sigma1 receptor expressed in HEK293 cell membranes after 120 mins by microbeta scintillation counting method
[2] = organism: Cavia porcellus; experiment: Displacement of [3H]-DTG from sigma2 receptor in guinea pig brain membranes at 1 uM after 120 mins in presence of sigma1 […] (+)-SKF10047 by microbeta scintillation counting method relative to control; type: cell membranes; conditions: Membrane
Outline: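 σ2R binding in guinea pig brain membranes with [³H]-di-o-tolylguanidine as radioligand. Compound tested at 1 μM as % inhibition. Mean of two determinations.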

[3] = Stability of the compound assessed as drug degradation at pH 2; type: physicochemical; conditions: buffer
Outline: (§1)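 Chemical stability measured by LC/MS. A 10 mM DMSO stock of compound was diluted into phosphate buffer pH 7.4 or 0.01 M HCl pH 2.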

[4] = Stability of the compound assessed as drug degradation at pH 7.4; type: physicochemical; conditions: buffer; outline: as §1
[5] = system: Mus musculus; experiment: Analgesic activity in formalin-induced nociception CD-1 mouse model assessed as reduction in time spent in licking or biting formalin injected hind paw at 40 mg/kg, ip pretreated for 30 mins followed by formalin stimulation measured up to 5 mins; type: functional, organism-based
[6] = system: Mus musculus; experiment: Analgesic activity in formalin-induced nociception CD-1 mouse model assessed as reduction in time spent in licking or biting formalin injected hind paw at 80 mg/kg, po pretreated for 30 mins followed by formalin stimulation measured after 15 to 30 mins relative to control; type: functional; set-up: scale not given: the % may be the effect or the level left
Outline: (§2)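 Mice received drug i.p. (40 mg/kg) or p.o. (80 mg/kg), and formalin was injected intraplantar. Paw licking-biting time in phase II (delayed phase) was scored. Result is % antinociception in treated animals vs vehicle.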

[7] = system: Mus musculus; experiment: Analgesic activity in formalin-induced nociception CD-1 mouse model assessed as reduction in time spent in licking or biting formalin injected hind paw at 40 mg/kg, ip pretreated for 30 mins followed by formalin stimulation measured after 15 to 30 mins relative to control; type: functional; set-up: scale not given: the % may be the effect or the level left; outline: as §2
[8] = system: Mus musculus; experiment: Analgesic activity in formalin-induced nociception CD-1 mouse model assessed as reduction in time spent in licking or biting formalin injected hind paw at 80 mg/kg, po pretreated for 30 mins followed by formalin stimulation measured up to 5 mins; type: functional, organism-based
[9] = system: Mus musculus; experiment: Antinociceptive activity in capsaicin-induced nociception pain CD-1 mouse model assessed as increase in paw withdrawal latency at 80 mg/kg, po pretreated for 30 mins followed by capsaicin challenge measured after 15 mins by von frey filament assay relative to control; type: functional
Outline: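 Capsaicin test in mice, drug given orally at 80 mg/kg. Mechanical hypersensitivity was read as paw withdrawal latency to upward pressure by von Frey filament. Result is % reduction in drug-treated vs vehicle animals.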

[10] = system: Mus musculus; experiment: Antinociceptive activity in partial sciatic nerve ligation CD-1 mouse model of neuropathic pain assessed as reduction in mechanical hypersensitivity at 80 mg/kg, po administered 8 days post partial sciatic nerve injury measured after 30 mins by von frey filament assay relative to control; type: functional; set-up: scale not given: the % may be the effect or the level left
Outline: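 Mice with partial sciatic nerve ligation, drug given orally at 80 mg/kg. Pressure threshold (g) for paw withdrawal to von Frey filament was measured after dosing. It was compared with vehicle response 8 days post-surgery and with pre-ligation baseline to give % reduction of hypersensitivity.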

[11] = molecular target: T1, CYP1A2 (Homo sapiens, UniProt P05177); experiment: Inhibition of recombinant human CYP1A2 at 1 uM relative to control; type: ADME
T1 sequence (P05177 whole entry): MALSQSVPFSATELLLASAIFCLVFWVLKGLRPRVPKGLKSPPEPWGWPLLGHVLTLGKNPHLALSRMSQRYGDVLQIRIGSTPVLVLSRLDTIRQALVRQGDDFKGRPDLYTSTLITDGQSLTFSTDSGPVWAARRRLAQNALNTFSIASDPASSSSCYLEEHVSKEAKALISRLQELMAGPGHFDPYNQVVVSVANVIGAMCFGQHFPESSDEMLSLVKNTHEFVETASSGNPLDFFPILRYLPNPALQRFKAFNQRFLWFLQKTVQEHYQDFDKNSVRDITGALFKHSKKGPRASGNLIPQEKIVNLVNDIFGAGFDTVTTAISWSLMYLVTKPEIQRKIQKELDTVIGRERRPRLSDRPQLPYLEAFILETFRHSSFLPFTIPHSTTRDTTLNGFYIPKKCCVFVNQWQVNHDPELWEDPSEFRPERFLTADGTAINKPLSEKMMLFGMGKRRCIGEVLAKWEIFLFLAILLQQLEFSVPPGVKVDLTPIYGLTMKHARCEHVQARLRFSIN

[12] = system: HepG2; experiment: Cytotoxicity against human HepG2 cells up to 100 uM by MTT assay; type: cell-based
Outline: (§3)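 HepG2 cells exposed to compound up to 100 μM. Cytotoxicity read by MTT and by Neutral Red uptake.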

[13] = molecular target: CYP2C9 (Homo sapiens, UniProt P11712); experiment: Inhibition of recombinant human CYP2C9 at 1 uM relative to control; type: ADME
CYP2C9, sequence (P11712 whole entry): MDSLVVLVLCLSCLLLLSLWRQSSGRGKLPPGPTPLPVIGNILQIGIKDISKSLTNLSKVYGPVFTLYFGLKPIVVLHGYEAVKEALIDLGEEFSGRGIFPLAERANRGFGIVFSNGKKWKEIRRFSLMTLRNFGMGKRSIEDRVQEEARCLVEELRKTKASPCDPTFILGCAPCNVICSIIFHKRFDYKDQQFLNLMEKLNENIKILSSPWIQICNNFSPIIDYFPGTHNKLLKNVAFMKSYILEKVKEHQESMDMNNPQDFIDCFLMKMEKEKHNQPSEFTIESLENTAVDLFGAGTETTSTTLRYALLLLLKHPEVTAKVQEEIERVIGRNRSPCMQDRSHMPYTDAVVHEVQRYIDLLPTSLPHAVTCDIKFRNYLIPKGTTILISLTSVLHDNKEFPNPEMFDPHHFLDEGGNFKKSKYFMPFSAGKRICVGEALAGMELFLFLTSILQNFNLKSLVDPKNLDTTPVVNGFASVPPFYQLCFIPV

[14] = Intrinsic clearance in human liver microsomes assessed as per mg protein at 1 uM after 1 hr in presence of NADPH-generating system by UPLC-MS/MS analysis; type: ADME, microsome; conditions: read-out: CLH
[15] = Thermodynamic solubility of the compound in pH 7.4 phosphate buffer; type: physicochemical; conditions: read-out: Therm_solubility
[16] = Apparent permeability in human Caco2 cells; type: ADME, cell-based; conditions: Caco-2
[17] = system: HepG2; experiment: Cytotoxicity against human HepG2 cells up to 100 uM by neutral red uptake assay; type: cell-based; outline: as §3
[18] = system: Salmonella typhimurium; experiment: Genotoxicity in Salmonella typhimurium TA1535 harboring pSK1002 by […]; type: toxicity, organism-based; conditions: salmonella enterica subsp. enterica serovar typhimurium
[19] = Displacement of [3H]-DTG from sigma2 receptor in guinea pig brain membranes after 120 mins in presence of sigma1 […] (+)-SKF10047 by microbeta scintillation counting method; type: cell membranes, Cavia porcellus, Membrane
[20] = Thermodynamic solubility of the compound in pH 2 phosphate buffer; type: physicochemical; conditions: read-out: Therm_solubility
[21] = molecular target: CYP2C19 (Homo sapiens, UniProt P33261); experiment: Inhibition of recombinant human CYP2C19 at 1 uM relative to control; type: ADME
CYP2C19, sequence (P33261 whole entry): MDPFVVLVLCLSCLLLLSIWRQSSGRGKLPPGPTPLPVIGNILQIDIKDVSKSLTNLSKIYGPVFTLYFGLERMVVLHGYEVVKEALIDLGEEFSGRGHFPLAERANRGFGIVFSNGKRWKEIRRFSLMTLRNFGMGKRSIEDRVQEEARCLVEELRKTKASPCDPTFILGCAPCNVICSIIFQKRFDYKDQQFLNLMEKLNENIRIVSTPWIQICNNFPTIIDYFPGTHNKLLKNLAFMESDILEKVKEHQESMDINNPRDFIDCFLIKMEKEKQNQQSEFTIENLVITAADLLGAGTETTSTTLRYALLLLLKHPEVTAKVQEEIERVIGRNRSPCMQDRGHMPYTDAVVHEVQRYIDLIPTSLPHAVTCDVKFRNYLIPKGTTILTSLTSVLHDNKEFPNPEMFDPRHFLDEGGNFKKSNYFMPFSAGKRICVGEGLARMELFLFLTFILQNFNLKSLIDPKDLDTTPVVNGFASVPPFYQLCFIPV

[22] = molecular target: CYP3A4 (Homo sapiens, UniProt P08684); experiment: Inhibition of recombinant human CYP3A4 at 1 uM relative to control; type: ADME
CYP3A4, sequence (P08684 whole entry): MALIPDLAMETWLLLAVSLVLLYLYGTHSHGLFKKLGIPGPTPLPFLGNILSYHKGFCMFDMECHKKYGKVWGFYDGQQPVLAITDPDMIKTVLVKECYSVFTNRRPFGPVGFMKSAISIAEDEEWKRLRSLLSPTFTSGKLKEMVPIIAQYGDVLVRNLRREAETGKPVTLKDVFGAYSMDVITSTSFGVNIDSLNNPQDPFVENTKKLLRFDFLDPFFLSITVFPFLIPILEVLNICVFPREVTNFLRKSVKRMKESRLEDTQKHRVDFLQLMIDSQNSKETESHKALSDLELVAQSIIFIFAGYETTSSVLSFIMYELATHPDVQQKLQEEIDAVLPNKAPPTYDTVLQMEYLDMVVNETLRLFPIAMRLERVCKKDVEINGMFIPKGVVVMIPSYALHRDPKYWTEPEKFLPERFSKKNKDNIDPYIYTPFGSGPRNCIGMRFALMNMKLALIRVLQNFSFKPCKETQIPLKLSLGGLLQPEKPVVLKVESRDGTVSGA

[23] = molecular target: CYP2D6 (Homo sapiens, UniProt P10635); experiment: Inhibition of recombinant human CYP2D6 at 1 uM relative to control; type: ADME
CYP2D6, sequence (P10635 whole entry): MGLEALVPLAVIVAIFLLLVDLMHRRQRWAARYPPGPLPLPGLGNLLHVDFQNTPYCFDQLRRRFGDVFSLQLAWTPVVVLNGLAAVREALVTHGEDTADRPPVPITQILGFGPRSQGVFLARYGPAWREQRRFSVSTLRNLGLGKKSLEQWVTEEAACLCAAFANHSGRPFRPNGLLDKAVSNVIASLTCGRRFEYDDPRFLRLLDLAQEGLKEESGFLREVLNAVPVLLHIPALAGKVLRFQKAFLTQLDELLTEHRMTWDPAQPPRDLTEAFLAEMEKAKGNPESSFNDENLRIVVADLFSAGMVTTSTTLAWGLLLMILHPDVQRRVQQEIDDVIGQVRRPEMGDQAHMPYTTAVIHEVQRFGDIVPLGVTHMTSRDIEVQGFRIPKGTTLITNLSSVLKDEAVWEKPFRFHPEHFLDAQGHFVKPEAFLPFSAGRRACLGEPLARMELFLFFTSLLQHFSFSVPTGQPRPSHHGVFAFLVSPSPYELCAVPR

Sigma non-opioid intracellular receptor 1, sequence (Q99720 whole entry): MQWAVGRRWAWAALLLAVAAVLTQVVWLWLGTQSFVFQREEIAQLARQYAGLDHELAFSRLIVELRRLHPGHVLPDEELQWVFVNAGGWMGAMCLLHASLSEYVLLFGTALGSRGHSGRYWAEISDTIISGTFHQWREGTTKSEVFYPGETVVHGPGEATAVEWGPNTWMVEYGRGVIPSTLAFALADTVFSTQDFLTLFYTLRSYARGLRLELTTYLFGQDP

SMILES	Ki [1] [nM]	inhibition [2] [%]	Stability [3]	Stability [4]	other results
Cn1cc(-c2ncnc3c2cnn3CCN2CCCCC2)cn1	9460	–	–	–	–
Cc1cccc(-c2ncnc3c2cnn3CCN2CCCCC2)n1	709	–	–	–	–
Cc1ncccc1-c1ncnc2c1cnn2CCN1CCCCC1	732	–	–	–	–
c1nc(-c2cnsc2)c2cnn(CCN3CCCCC3)c2n1	475	40	–	–	–
c1ccc(-c2ncnc3c2cnn3CCN2CCCCC2)nc1	634	–	–	–	–
c1csc(-c2ncnc3c2cnn3CCN2CCCCC2)n1	1830	–	–	–	–
Cc1ccncc1-c1ncnc2c1cnn2CCN1CCCCC1	707	–	–	–	–
COc1ccc(-c2ncnc3c2cnn3CCN2CCCCC2)cc1	531	58	–	–	–
Cc1ccc(C)n1-c1ncnc2c1cnn2CCN1CCCCC1	740	–	–	–	–
c1ccc2c(-c3ncnc4c3cnn4CCN3CCCCC3)cncc2c1	666	–	–	–	–
c1ccc(C2CCN(c3ncnc4c3cnn4CCN3CCCCC3)C2)cc1 (configuration not stated)	294	71	–	–	–
c1cncc(-c2ncnc3c2cnn3CCN2CCCCC2)c1	926	–	–	–	–
c1nc(N2CCCCC2)c2cnn(CCN3CCCCC3)c2n1	200	67	–	–	–
Cc1cc(OCCN2CCOCC2)nn1-c1ccc2ccccc2c1	–	–	Stable	Stable	Activity [5]: Active; Activity [6]: 66%; Activity [7]: 50%; Activity [8]: Active; Activity [9]: 48%; Activity [10]: 62%
Cn1nc(C(F)(F)F)cc1-c1ncnc2c1cnn2CCN1CCCCC1	137	–	–	–	–
Cn1nccc1-c1ncnc2c1cnn2CCN1CCCCC1	–	–	Stable	Stable	Activity [5]: Active; Activity [6]: 54%; inhibition at 1 µM [11]: < 50%; Activity [12]: Non-Toxic; Activity [7]: 67%; inhibition at 1 µM [13]: < 50%; Activity [8]: Active; microsomal CLint at 1 µM [14]: 2.4 µL/min/mg; solubility thermodynamic [15]: 1500 µg/mL (≈ 4.82 mM); Activity [9]: 43%; Papp [16]: 40.7 ×10⁻⁶ cm/s; Activity [17]: Non-Toxic; Activity [10]: 46%; Activity [18]: Non-Toxic; Ki [19]: > 1000 nM; solubility thermodynamic [20]: 2400 µg/mL (≈ 7.71 mM); inhibition at 1 µM [21]: < 50%; inhibition at 1 µM [22]: < 50%; inhibition at 1 µM [23]: < 50%

The remaining compounds from weak to strong by Ki [1], led by results:

Ki [1] [nM]	inhibition [2] [%]	Stability [3]	Stability [4]	SMILES	other results
112	–	–	–	COc1ncccc1-c1ncnc2c1cnn2CCN1CCCCC1	–
112	66	–	–	c1ccc2c(c1)ncn2-c1ncnc2c1cnn2CCN1CCCCC1	–
108	67	–	–	FC1(F)CCN(c2ncnc3c2cnn3CCN2CCCCC2)CC1	–
100	69	–	–	c1ccc(-c2ncnc3c2cnn3CCN2CCCCC2)cc1	–
95	75	Stable	Stable	Fc1ccc(-c2ncnc3c2cnn3CCN2CCCCC2)cc1	–
93	83	Stable	Stable	Fc1ccc(-c2ncnc3c2cnn3CCN2CCCCC2)c(F)c1	–
74	83	Stable	Stable	Cc1ccccc1-c1ncnc2c1cnn2CCN1CCCCC1	–
48	86	Stable	Stable	Cc1cc(F)ccc1-c1ncnc2c1cnn2CCN1CCCCC1	–
43	74	Stable	Stable	Clc1ccc(-c2ncnc3c2cnn3CCN2CCCCC2)cc1	–
35	–	Stable	Stable	Clc1ccc(-c2ncnc3c2cnn3CCN2CCCCC2)s1	–

Reference: ChEMBL document CHEMBL4261508, “Pyrazolo[3,4-d]pyrimidines as sigma-1 receptor ligands for the treatment of pain. Part 2: Introduction of cyclic substituents in position 4” (Medchemcomm, 2017)
